WT yeast gro inh: growth inhibition of WT yeast, mitochondrial fusion screen | mitochondrial fusion phenotypic screen, WT strain | inhibition, % at 10 µM | 190,000 compounds, 2.1% hits | AID 1362; in the data active = inhibition above about 58%; tested in S. cerevisiae
CSC inhib: blocks cancer stem cells | cancer stem cell-like cells viability, luminescence | AID 2717 | inhibition, % at 7.5 µM | 300,000 compounds, 1.1% hits; in the data active = inhibition above about 75%; tested in HMLE shEcad cells
T cruzi repl: T. cruzi replication inhibition; AID 1885; inhibition, % (no concentration beside the values); T. cruzi beta-gal in NIH3T3, luminescence, 90 h; 300,000 compounds, 1.4% hits;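 active = mean inhibition across valid replicates above about 55%, limit read from the data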;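 note: signal also drops with host cell toxicity which is not excluded here; higher percent means less beta-gal luminescence so fewer parasites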
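Assay system: NIH/3T3 fibroblasts plus reporter T. cruzi. Amount: NIH/3T3 cells, 5,000 per well. Buffer or medium: DMEM, 2% fetal bovine serum. Doses: compound pinned at 50 nL/well, DMSO. Schedule: ≥90 h infection period, 3 h prior cell attachment. Signal: luminescent β-galactosidase signal after 60 min lysis. Read-out: parasite load inhibition, %.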
Efflux pump mplx: blocks antifungal efflux pumps in multiplex yeast assay; S. cerevisiae Candida pump triplex, Nile Red efflux; inhibition, % at 10 µM; 330,000 compounds, 0.44% hits; AID 485275;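 active = plate passing quality check with inhibition over a set limit, or well fluorescence over plate mean plus 4 SD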;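 note: Nile Red retained in pooled yeast measured as flow cytometry median fluorescence; higher means more Nile Red kept so more efflux inhibition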
Beta cell apopt: beta cell apoptosis inhibition; AID 435005; INS-1E cytokine-induced death, ATP luminescence, 48 h; percent of positive-control rescue, neutral wells zero; 300,000 compounds, 0.8% hits; protection from apoptosis, % (test concentration not listed);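 active = Every replicate reaches about 75%, or at least half do and their mean reaches it too, limit read from the data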;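 note: higher means more ATP so stronger rescue from cytokine killing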
Mot1-301 SUMO: inhibitors of SUMOylation pathway: yeast Mot1-301 growth rescue. 320,000 compounds, 1% hits. AID 2716. growth rescue, % at 18.8 µM. S. cerevisiae Mot1-301 growth rescue, ATP luminescence, 38.5C; percent above DMSO median, 100 means doubled;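 active = every valid replicate shows activation above 250% relative to neutral control wells; inactive = the rest, any valid replicate at or below 250%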
Mot1 SUMO dose: SUMO pathway inhibitors in yeast Mot1-301 growth; S. cerevisiae Mot1-301 galactose growth, ATP luminescence, 24 h; -100 = growth of slx-deleted rescue strain; 2,300 tested, under 10 active; growth activity, percent, % at 42 µM; shares compounds with Mot1-301 SUMO; AID 493004;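 active = Signal drops as the depositor expects, and the fitted half-maximal dose is no more than ten times the top valid tested dose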;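 note: more negative values mean stronger growth rescue toward the control strain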
Of the large screens only hits and unclear results are named; the others gave an inactive call (follow-up assays come after a bar, where shown); ! = repeats disagree. Only some compounds are listed: those with a hit (about 4.8% of all), similar ones and a draw of the others.

CCOC(=O)c1c(NC(=O)CSc2ncccn2)sc2c1CCN(Cc1ccccc1)C2	T cruzi repl 56 (no result: CSC inhib, Efflux pump mplx, Beta cell apopt, Mot1-301 SUMO)
O=C(c1ccncc1)N(Cc1ccccc1)Cc1nc2ccccc2c(=O)[nH]1	Mot1-301 SUMO 414 | Mot1 SUMO dose inactive
O=C1c2cc(N3CCCC3)c([N+](=O)[O-])cc2C(=O)N1c1ccccc1	Mot1-301 SUMO 377 (no result: Beta cell apopt) | Mot1 SUMO dose inactive
CCCn1c(SCC(=O)N(C2CCCCC2)C2CCS(=O)(=O)C2)n[nH]c1=O (stereo not given)	none (no result: WT yeast gro inh, CSC inhib, T cruzi repl)
Cc1ccc(-n2nnnc2C(Cl)(Cl)c2nnnn2-c2ccc(C)cc2)cc1	WT yeast gro inh 95, T cruzi repl 63, Mot1-301 SUMO active | Mot1 SUMO dose inactive
Cc1cc2ncc(-c3ccccc3)nc2cc1C	none (no result: WT yeast gro inh, Beta cell apopt)
COC(=O)c1ccc(N2C(=O)CC(NCc3ccccc3)C2=O)cc1 (stereo not given)	Mot1-301 SUMO active (no result: WT yeast gro inh) | Mot1 SUMO dose inactive
O=c1c(Cl)c(Cl)cnn1Cc1nnc(-c2ccc(Cl)cc2)o1	T cruzi repl 60 (no result: CSC inhib, Efflux pump mplx, Beta cell apopt, Mot1-301 SUMO)
COc1cccc(CN(C)C(=O)CSCC(=O)Nc2cccc(C)c2)c1OC	none (no result: WT yeast gro inh, CSC inhib, T cruzi repl)
CCOc1cccc(-c2nc3c(s2)CCc2onc(-c4cccc([N+](=O)[O-])c4)c2-3)c1	none (no result: WT yeast gro inh, Efflux pump mplx)
CC1(C)c2[nH]c3ccccc3c2C[C@H]2C(=O)N(Cc3cccc(F)c3)C(=O)N21	Mot1-301 SUMO 448 (no result: WT yeast gro inh) | Mot1 SUMO dose inactive
O=C(Cc1ccccc1)N1CCCC1c1ccccc1 (stereo not given)	Mot1-301 SUMO active (no result: CSC inhib) | Mot1 SUMO dose inactive
CCOc1cc(-c2ccccc2)nc(N)n1	Mot1-301 SUMO 460 | Mot1 SUMO dose inactive
COc1cc(CNCCc2ccc(S(N)(=O)=O)cc2)ccc1OCC(=O)NC1CCCCC1	none
COc1ccccc1NC(=O)COc1ccccc1	none
Cc1[nH]nc2c1C(c1cccs1)C1=C(CC(C)(C)CC1=O)N2 (stereo not given)	Mot1-301 SUMO 662 | Mot1 SUMO dose inactive
Cc1onc(-c2ccccc2)c1C(=O)Nc1ccc(S(=O)(=O)N2CCOCC2)cc1	none (no result: WT yeast gro inh)
c1ccc(-c2cc3cc4c(cc3cn2)OCO4)cc1	Mot1-301 SUMO 528 (no result: WT yeast gro inh, T cruzi repl) | Mot1 SUMO dose inactive
CCC(=O)Nc1cccc(C(=O)OC)c1	none (no result: WT yeast gro inh)
COc1ccc(OCC(=O)Nc2ccc(C)cc2)cc1	Mot1-301 SUMO 859 (no result: CSC inhib) | Mot1 SUMO dose inactive
Cc1ccc(-c2cc(C(=O)O)c3ccccc3n2)s1	Mot1-301 SUMO 891 (no result: WT yeast gro inh) | Mot1 SUMO dose inactive
Cc1cccc(N2CCN(C(c3cccs3)c3nnnn3C(C)(C)C)CC2)c1C (stereo not given)	none
CCCOc1ccc(C(=O)C(CN2CCCC2)c2ccccc2)cc1 (stereo not given)	CSC inhib 101.1
O=C(CCC(=O)OC(C(=O)c1ccccc1)c1ccccc1)Nc1ccccc1 (stereo not given)	Mot1-301 SUMO 415 | Mot1 SUMO dose inactive
COc1ccc(C2C3=C(CC(C)(C)CC3=O)Nc3n[nH]c(C)c32)cc1 (stereo not given)	Mot1-301 SUMO 365 | Mot1 SUMO dose inactive
C=CCN1/C(=C2/SC(=S)N(C)C2=O)Sc2ccccc21	none (no result: WT yeast gro inh)
CO/N=C/c1ccc(Oc2ccc(C)cc2)nc1	Mot1-301 SUMO 495 (no result: CSC inhib) | Mot1 SUMO dose inactive
CCCCN(CCCC)c1nc2ccccc2nc1C(C#N)C(=O)NCCCOC (stereo not given)	none
Cc1ccc2cc(CCNC(=O)c3ccc(C)c([N+](=O)[O-])c3)c(=O)[nH]c2c1	none
O=C(NNS(=O)(=O)c1ccc(F)cc1)c1cc2ccccc2cc1O	none (no result: WT yeast gro inh)
COc1cccc(NC(=O)CN(C)C(=O)c2cccc(S(=O)(=O)Nc3ccccc3OC)c2)c1	none (no result: WT yeast gro inh, CSC inhib, T cruzi repl)
Cc1cc(Nc2ccc(Cl)cc2)nc(NCc2ccccc2)n1	none
COc1ccc(CN2CCNC(=O)C2CC(=O)NCc2cn3ccc(C)cc3n2)c(OC)c1 (stereo not given)	Mot1-301 SUMO 838 | Mot1 SUMO dose inactive
CCCOC(=O)c1c(-c2ccc(OC)cc2)oc2ccc(-c3ccc(OC)nc3)cc12	Mot1-301 SUMO 633 (no result: WT yeast gro inh) | Mot1 SUMO dose inactive
COc1ccc(C(=O)NCCS(=O)(=O)N(C)C2CCCCC2)cc1	none (no result: WT yeast gro inh)
CCc1ccc(S(=O)(=O)NCc2cccnc2)cc1	Mot1-301 SUMO 571 (no result: WT yeast gro inh, Beta cell apopt) | Mot1 SUMO dose inactive
CC(Sc1nnc(-c2ccccc2)c(-c2ccccc2)n1)C(=O)N1CCc2ccccc21 (stereo not given)	none
O=C(Cc1ccc(F)cc1)Nc1nc(-c2ccc(F)cc2)cs1	Mot1-301 SUMO active (no result: WT yeast gro inh) | Mot1 SUMO dose inactive
CCOCCn1c(=NC(=O)CSCC(=O)N2CCOCC2)sc2cc(OC)ccc21	none (no result: WT yeast gro inh)
Cc1ccc(NS(=O)(=O)c2ccc(C(=O)N3CCN(S(=O)(=O)c4ccccc4)CC3)cc2)cc1	none (no result: WT yeast gro inh)
COc1ccc(NC(=O)c2cc([N+](=O)[O-])ccc2O)cc1	CSC inhib 82.3
Cc1ccc(C(=O)CN(C(=O)c2ccc(Cl)c(Cl)c2)N2C(=O)C3C4C=CC(C4)C3C2=O)cc1 (stereo not given)	none
O=C(CCN1CCOCC1)N1c2ccccc2Sc2ccc(Cl)cc21	none (no result: WT yeast gro inh)
CC1(C)CC(=O)C2=C(C1)Oc1ncn(CCO)c(=N)c1C2c1ccccc1 (stereo not given)	Mot1-301 SUMO 543 | Mot1 SUMO dose inactive
CCNC(=O)NC1c2ccccc2CSc2ccccc21 (stereo not given)	Mot1-301 SUMO 614 (no result: WT yeast gro inh) | Mot1 SUMO dose inactive
O=C(CCSc1ccc(Cl)cc1)NC1CCCCC1	none
O=C(Nc1cc(Cl)ccc1Oc1ccccc1)C1=COCCO1	none (no result: WT yeast gro inh)
Cc1cccc(Cn2c(C(=O)OC(C)C)cc3c2ccn3C)c1	Mot1-301 SUMO active (no result: CSC inhib) | Mot1 SUMO dose inactive
Cc1ccccc1NC(=O)Cn1c(=O)oc2ccccc21	none (no result: WT yeast gro inh)
O=C(O)c1cc(Cl)c(Cl)cc1C(=O)NCc1ccco1	none (no result: WT yeast gro inh)
Cc1ccc(-c2csc(C3=C(O)CN(NC(=O)c4ccco4)C3=N)n2)cc1	Mot1-301 SUMO 375 (no result: WT yeast gro inh) | Mot1 SUMO dose inactive
Cc1noc(/C=C/N(C)C)c1S(=O)(=O)N1CCN(c2ccccc2)CC1	none (no result: CSC inhib)
Cc1cc(C(=O)OCC(=O)N2CCc3ccccc32)ccc1[N+](=O)[O-]	none (no result: WT yeast gro inh, CSC inhib, T cruzi repl)
O=C(NCC(Cl)c1ccc2ccccc2c1)c1c(F)cccc1F (stereo not given)	none (no result: WT yeast gro inh)
COc1cccc(CC2(CO)CCCN(Cc3ccc(CO)o3)C2)c1 (stereo not given)	none
Oc1c(Br)cc(Br)cc1C=Nc1cccnc1	Mot1-301 SUMO 481 (no result: WT yeast gro inh) | Mot1 SUMO dose inactive
CC1C(=O)CC(c2ccccc2)NC1c1ccccc1 (stereo not given)	Mot1-301 SUMO 789 | Mot1 SUMO dose inactive
Cc1cc(C)cc(C(=O)Oc2cc(C)[nH]c(=O)c2[N+](=O)[O-])c1	Mot1-301 SUMO 366 (no result: WT yeast gro inh) | Mot1 SUMO dose inactive
Cc1c(C(=O)NC(C)C)oc2c1-c1[nH]ncc1CC2	Mot1-301 SUMO active | Mot1 SUMO dose inactive
